Columns and labels:
[1] = biological target: T1, 5-hydroxytryptamine receptor 2C (Homo sapiens, UniProt P28335); test: Inhibition constant against human 5-hydroxytryptamine 2C receptor [INI isoforms] using [3H]mesulergine as radioligand with the compound (10 uM) dissolved in DMSO
T1 sequence (P28335 whole entry): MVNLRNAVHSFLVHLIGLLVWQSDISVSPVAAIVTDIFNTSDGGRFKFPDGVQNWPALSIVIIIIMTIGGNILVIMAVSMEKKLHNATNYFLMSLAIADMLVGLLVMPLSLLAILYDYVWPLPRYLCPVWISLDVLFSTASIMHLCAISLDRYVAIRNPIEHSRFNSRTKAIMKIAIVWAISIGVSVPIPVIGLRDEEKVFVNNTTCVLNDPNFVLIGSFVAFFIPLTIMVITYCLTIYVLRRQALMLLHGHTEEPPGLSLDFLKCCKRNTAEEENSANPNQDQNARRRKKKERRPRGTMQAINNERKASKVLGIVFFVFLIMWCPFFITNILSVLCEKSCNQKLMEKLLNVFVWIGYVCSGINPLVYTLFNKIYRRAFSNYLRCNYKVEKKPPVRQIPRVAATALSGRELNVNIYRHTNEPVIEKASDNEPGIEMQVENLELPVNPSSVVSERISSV
Procedure, shortened: (§1)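 Competition binding with [3H]ketanserin (5-HT2A), [3H]mesulergine (5-HT2C) or [3H]LSD (5-HT2B) on receptor preparations. Compounds in 10% DMSO were first screened at a single concentration as duplicate determinations, each run in duplicate. Compounds giving >50% inhibition of specific binding were then tested in duplicate from 1 to 100,000 nM. Ki is the mean ± SD of computer-derived estimates, N = 4.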

[2] = biological target: T1, 5-hydroxytryptamine receptor 2C; test: Inhibition constant against human 5-hydroxytryptamine 2C receptor [VGI isoforms] using [3H]mesulergine as radioligand with the compound (10 uM) dissolved in DMSO; procedure, shortened: as §1
[3] = biological target: T2, 5-hydroxytryptamine receptor 2B (Homo sapiens, UniProt P41595); test: Inhibition constant against human 5-hydroxytryptamine 2B receptor using [3H]LSD as radioligand with the compound (10 uM) dissolved in DMSO; procedure, shortened: as §1
T2 sequence (P41595 whole entry): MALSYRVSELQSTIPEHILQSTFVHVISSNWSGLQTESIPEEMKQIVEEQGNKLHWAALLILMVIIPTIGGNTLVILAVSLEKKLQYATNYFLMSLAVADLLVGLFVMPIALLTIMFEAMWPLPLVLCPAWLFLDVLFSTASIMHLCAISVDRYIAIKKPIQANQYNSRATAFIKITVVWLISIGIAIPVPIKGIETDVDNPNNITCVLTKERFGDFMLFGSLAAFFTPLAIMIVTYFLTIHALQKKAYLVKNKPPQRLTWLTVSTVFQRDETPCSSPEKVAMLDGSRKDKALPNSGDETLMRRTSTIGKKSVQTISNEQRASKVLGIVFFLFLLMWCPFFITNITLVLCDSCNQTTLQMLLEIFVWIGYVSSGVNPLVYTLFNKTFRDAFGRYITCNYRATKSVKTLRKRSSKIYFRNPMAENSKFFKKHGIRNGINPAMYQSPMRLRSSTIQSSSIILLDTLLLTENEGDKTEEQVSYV

[4] = biological target: T3, 5-hydroxytryptamine receptor 2A (Homo sapiens, UniProt P28223); test: Inhibition constant against human 5-hydroxytryptamine 2A receptor using [3H]ketanserin as radioligand with the compound (10 uM) dissolved in DMSO; procedure, shortened: as §1
T3 sequence (P28223 whole entry): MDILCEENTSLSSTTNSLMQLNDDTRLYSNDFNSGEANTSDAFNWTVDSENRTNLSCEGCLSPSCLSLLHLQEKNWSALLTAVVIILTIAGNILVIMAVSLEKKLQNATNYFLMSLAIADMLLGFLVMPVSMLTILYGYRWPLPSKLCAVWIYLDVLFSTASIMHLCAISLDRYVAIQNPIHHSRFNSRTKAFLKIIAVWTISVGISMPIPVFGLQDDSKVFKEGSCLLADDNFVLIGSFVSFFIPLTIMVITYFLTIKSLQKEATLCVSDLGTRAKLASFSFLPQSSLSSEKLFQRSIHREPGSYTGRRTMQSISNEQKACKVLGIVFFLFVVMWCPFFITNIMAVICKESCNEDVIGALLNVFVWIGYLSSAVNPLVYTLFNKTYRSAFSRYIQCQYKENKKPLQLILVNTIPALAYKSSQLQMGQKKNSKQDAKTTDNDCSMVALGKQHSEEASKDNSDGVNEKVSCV

[5] = biological target: 5-hydroxytryptamine receptor 2A (Rattus norvegicus, UniProt P14842); test: Inhibition constant against rat 5-hydroxytryptamine 2A receptor using [3H]ketanserin as radioligand with the compound (10 uM) dissolved in DMSO; procedure, shortened: as §1
Chain of 5-hydroxytryptamine receptor 2A (Rattus norvegicus, UniProt P14842) (P14842 whole entry): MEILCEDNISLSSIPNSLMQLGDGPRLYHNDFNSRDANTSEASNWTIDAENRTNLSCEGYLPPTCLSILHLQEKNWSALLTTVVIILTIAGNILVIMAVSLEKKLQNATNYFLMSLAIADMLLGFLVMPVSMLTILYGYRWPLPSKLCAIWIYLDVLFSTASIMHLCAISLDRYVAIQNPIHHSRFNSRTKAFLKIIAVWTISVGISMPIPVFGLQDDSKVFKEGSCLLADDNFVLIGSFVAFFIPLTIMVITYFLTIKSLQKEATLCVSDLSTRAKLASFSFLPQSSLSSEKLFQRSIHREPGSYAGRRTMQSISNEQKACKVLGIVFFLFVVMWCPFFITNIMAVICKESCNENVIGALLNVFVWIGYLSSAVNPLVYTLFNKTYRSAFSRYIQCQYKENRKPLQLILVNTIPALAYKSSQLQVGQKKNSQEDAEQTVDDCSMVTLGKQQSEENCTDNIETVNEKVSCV

[6] = biological target: T4, 5-hydroxytryptamine receptor 2C (Rattus norvegicus, UniProt P08909); test: Inhibition constant against rat 5-hydroxytryptamine 2C receptor using [3H]mesulergine as radioligand with the compound (10 uM) dissolved in DMSO; procedure, shortened: as §1
T4 sequence (P08909 whole entry): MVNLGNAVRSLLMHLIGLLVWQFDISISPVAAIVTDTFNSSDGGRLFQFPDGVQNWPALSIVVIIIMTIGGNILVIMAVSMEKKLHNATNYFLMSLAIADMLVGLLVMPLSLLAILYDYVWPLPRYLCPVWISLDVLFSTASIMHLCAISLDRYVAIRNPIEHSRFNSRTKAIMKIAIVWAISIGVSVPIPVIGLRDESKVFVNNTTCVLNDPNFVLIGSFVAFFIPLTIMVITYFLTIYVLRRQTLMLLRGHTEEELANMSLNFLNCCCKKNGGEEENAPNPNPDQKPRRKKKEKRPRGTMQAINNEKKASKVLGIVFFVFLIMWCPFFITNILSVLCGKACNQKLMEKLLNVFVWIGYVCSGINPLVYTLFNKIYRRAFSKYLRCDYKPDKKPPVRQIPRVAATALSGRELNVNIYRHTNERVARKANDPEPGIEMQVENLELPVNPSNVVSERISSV

[7] = biological target: T3, 5-hydroxytryptamine receptor 2A; test: Effective concentration required for accumulation of [3H]inositol phosphate in cells stably expressing human 5-hydroxytryptamine 2A receptor determined by phosphoinositide hydrolysis assay; format: functional
Procedure, shortened: (§2)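 Phosphoinositide hydrolysis measured in cells expressing human 5-HT2A (stable) or 5-HT2B (transient) receptors, loaded overnight with [3H]inositol (15 Ci/mmol; 1 mCi/mL as supplied) in serum-free, inositol-free DMEM. Where SD is given, N ≥ 3.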

[8] = biological target: T1, 5-hydroxytryptamine receptor 2C; test: Effective concentration required for accumulation of [3H]inositol phosphate in cells stably expressing human 5-hydroxytryptamine 2C receptor determined by phosphoinositide hydrolysis assay; format: functional
[9] = biological target: T2, 5-hydroxytryptamine receptor 2B; test: Effective concentration required for accumulation of [3H]inositol phosphate in cells transiently expressing human 5-hydroxytryptamine 2B receptor determined by phosphoinositide hydrolysis assay; format: functional; procedure, shortened: as §2
[10] = biological target: T3, 5-hydroxytryptamine receptor 2A; test: Antagonistic activity against accumulation of [3H]-inositol phosphate in cells stably expressing human 5-hydroxytryptamine 2A receptor determined by phosphoinositide hydrolysis assay; format: functional; details: filed as antagonist
Procedure, shortened: (§3)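 Phosphoinositide hydrolysis assay with human receptors, 5-HT2A and 5-HT2C expressed stably and 5-HT2B transiently. Cells were loaded overnight with [3H]inositol (15 Ci/mmol; 1 mCi/mL as supplied) in inositol-free DMEM without serum.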

[11] = biological target: T5, 5-hydroxytryptamine receptor 2C (Homo sapiens) (UniProt P28335); test: Antagonistic activity against accumulation of [3H]inositol phosphate in cells stably expressing human 5-hydroxytryptamine 2C receptor determined by phosphoinositide hydrolysis assay; format: functional; details: filed as antagonist; procedure, shortened: as §3
T5 sequence (whole entry): T1 sequence (P28335 whole entry)

[12] = biological target: T2, 5-hydroxytryptamine receptor 2B; test: Antagonistic activity against accumulation of [3H]inositol phosphate in cells transiently expressing human 5-hydroxytryptamine 2B receptor determined by phosphoinositide hydrolysis assay; format: functional; details: filed as antagonist; procedure, shortened: as §3

| Structure (SMILES) | Ki [1] [nM] | Ki [2] [nM] | Ki [3] [nM] | Ki [4] [nM] | Ki [5] [nM] | Ki [6] [nM] | EC50 [7] [nM] | EC50 [8] [nM] | EC50 [9] [nM] | Activity [10] | Activity [11] | Activity [12] |
| --- | --- | --- | --- | --- | --- | --- | --- | --- | --- | --- | --- | --- |
| CN(C)CCCc1c[nH]c2cccc(O)c12 | 1110 | 84 | 98 | 588 |  |  |  |  |  |  |  |  |
| CN(C)CCn1ccc2c(O)cccc21 | 2180 | 4200 |  |  | > 10000 | 9350 |  |  |  |  |  |  |
| Oc1cccc2[nH]cc(CCN3CCCC3)c12 | 275 | 1770 | 423 | 429 |  |  |  |  |  |  |  |  |
| CN1CCN(CCc2c[nH]c3cccc(O)c23)CC1 | 103 |  | 116 | 9750 | 6900 | > 10000 |  |  |  |  |  |  |
| CN(C)CCc1c[nH]c2cccc(F)c12 | 82 | 84 | 8.39 | 335 | 1010 | 359 | 949 | 99 | 1180 |  |  |  |
| CN(C)Cc1cn(C)c2cccc(O)c12 | 87 | 125 | 1240 | 498 |  |  |  |  |  |  |  |  |
| CCCCn1cc(CCN(C)C)c2c(O)cccc21 | 4.4 | 14 | 5.8 | 310 | 200 | 15.7 | 32 | 595 |  |  |  |  |
| CN(C)CCc1cn(C)c2cccc(OP(=O)(O)O)c12 | > 10000 | 540 | 5500 | > 10000 | > 10000 | > 10000 |  |  |  |  |  |  |
| CN(C)Cc1c[nH]c2cccc(O)c12 | 24 | 12.6 | 1240 | 923 | 834 | 49 |  |  |  | Antagonist | Antagonist | Antagonist |
| CN(C)CCc1cn(C)c2cccc(O)c12 | 7 | 33 | 38 | 900 | 590 | 48 | 633 | 12 |  |  |  |  |
| Cc1[nH]c2cccc(O)c2c1CCN(C)C |  | 539 |  | 122 | 1680 | 1280 |  |  |  |  |  |  |
| CN(C)CCc1c[nH]c2cc(O)ccc12 | > 10000 | 6800 | 6300 | 7600 | > 10000 | 19000 |  |  |  |  |  |  |
| CN(C)CCc1c[nH]c2cccc(OP(=O)(O)O)c12 [PSILOCYBIN] |  |  |  |  |  |  | 3480 | 506 |  |  |  |  |
| CC(Cc1c[nH]c2cccc(O)c12)N(C)C (centres undefined) | 126 |  | 745 | 982 |  |  |  |  |  |  |  |  |
| Oc1cccc2[nH]cc(CCN3CCCc4ccccc43)c12 | 468 |  | 5570 |  | 8370 | 1450 |  |  |  |  |  |  |
| CCCCn1cc(CCN(C)C)c2c(OP(=O)(O)O)cccc21 | 73 | 210 | 170 | 3000 | > 10000 | 5700 |  |  |  | Antagonist | Antagonist | Antagonist |

From ChEMBL document CHEMBL1142853 (Bioorg Med Chem Lett, 2005)
